Active and inactive are the calls of the source. The calls are words filed in the database; no cut-off is given here.
Legend:
Plasmodium falciparum [1] = experiment: Antimalarial activity against chloroquine-sensitive Plasmodium falciparum 3D7 infected in human O+ erythrocytes after 72 hrs by SYBR Green-1 fluorescence based assay; format: functional, organism-based; settings: 3D7, 72 h
How it was run: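 P. falciparum 3D7 kept in O+ human erythrocytes, 4% hematocrit, RPMI 1640 with Albumax, hypoxanthine and gentamicin, 37 °C under 5% O2/5% CO2/90% N2. Sorbitol-synchronized rings were plated at 2% hematocrit, 1% parasitemia with drug 0–10^-4 M (0.4% DMSO final), triplicate wells, 72 h. SYBR Green I read at ex 497/em 520 nm. IC50 by visual matching of 50% growth inhibition.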

Plasmodium falciparum [2] = experiment: Inhibition of Plasmodium falciparum-mediated human hemoglobin degradation at 100 uM; format: functional, organism-based
Plasmodium falciparum [3] = experiment: Resistance index, ratio of IC50 for Plasmodium falciparum Dd2 to IC50 for Plasmodium falciparum 3D7; format: functional
How it was run: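 Ratio of IC50 against Dd2 to IC50 against 3D7. Both IC50s come from the same 72 h SYBR Green I assay: sorbitol-synchronised rings, 2% hematocrit, 1% parasitemia, 0 to 10^-4 M in triplicate, 0.4% final DMSO. Each IC50 taken by visual matching of 50% growth inhibition.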

Plasmodium falciparum [4] = experiment: Antimalarial activity against chloroquine-resistant Plasmodium falciparum Dd2 infected in human O+ erythrocytes after 72 hrs by SYBR Green-1 fluorescence based assay; format: functional, organism-based; settings: Dd2, 72 h
How it was run: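 Ring-stage culture (5% sorbitol synchronised) plated at 2% hematocrit, 1% parasitemia in RPMI 1640 with 0.5% Albumax, hypoxanthine, gentamicin; 37 °C, 5% O2/5% CO2/90% N2. Compounds from DMSO stock, final 0.4% DMSO, 0 to 10^-4 M, triplicate wells. 72 h, then SYBR Green I fluorescence (ex 497/em 520 nm). IC50 by visual matching of 50% growth inhibition.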

[5] = Selectivity index, ratio of TC50 for mice (Mus musculus) L929 cells to IC50 for Plasmodium falciparum 3D7; format: toxicity, cell-based
How it was run: (§1)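 Selectivity index was TC50 (24 h MTT in HeLa or L929) divided by IC50 against 3D7 (72 h SYBR Green I growth assay).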

[6] = Selectivity index, ratio of TC50 for human HeLa cells to IC50 for Plasmodium falciparum 3D7; format: toxicity, cell-based; how it was run: as §1
HeLa = experiment: Cytotoxicity against human HeLa cells assessed as cell viability after 24 hrs by MTT assay; format: cell-based
How it was run: (§2)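 HeLa and L929 cells were grown in RPMI with 10% FBS, seeded at 10⁴ cells/well overnight, then exposed to drug for 24 h at 37 °C, 5% CO2. DMSO at 10% final was the positive control. MTT was added for 4 h, then formazan was dissolved in DMSO and read at 570 nm. TC50 was taken from dose-response curves.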

L929 = experiment: Cytotoxicity against mouse L929 cells assessed as cell viability after 24 hrs by MTT assay; format: cell-based; settings: l929, 24 h; how it was run: as §2

SMILES | IC50 (Plasmodium falciparum [1]) [µM] | inhibition (Plasmodium falciparum [2]) | also measured
C=CCn1cc(C(CC(=O)c2ccc(Cl)cc2)c2cc(OC)c(OC)cc2OC)c2ccccc21 (centres undefined) | 8.4 | inactive | 
COc1ccc(/C=C/C(=O)c2ccc(Cl)cc2)c(OC)c1 | 6 | inactive | Ratio IC50 (Plasmodium falciparum [3]): 1.1; IC50 (Plasmodium falciparum [4]): 6.8 µM; selectivity ratio [5]: 14.6; selectivity ratio [6]: > 16.6
COc1cc(OC)c(OC)cc1/C=C/C(=O)c1ccc(I)cc1 | 2 | inactive | Ratio IC50 (Plasmodium falciparum [3]): 3.7; IC50 (Plasmodium falciparum [4]): 7.5 µM; selectivity ratio [5]: > 50; Activity (HeLa): Non-toxic; Activity (L929): Non-toxic; selectivity ratio [6]: 50
O=C(/C=C/c1ccc(Cl)cc1)c1ccc(O)cc1 | 30 | inactive | 
COc1cc(OC)c(/C=C/C(=O)c2ccc(Cl)cc2)c(OC)c1 | 8 | inactive | 
C=CCOc1ccc(C(=O)/C=C/c2ccc(Cl)cc2)cc1 | 75 | inactive | 
O=C(/C=C/c1ccc(Cl)cc1)c1ccc(Br)cc1 | 50 | inactive | 
C=CCn1cc(/C(=C\C(=O)c2ccc(Br)cc2)c2cc(OC)c(OC)cc2OC)c2ccccc21 | 17.5 | inactive | 
O=C(/C=C/c1ccc(Cl)cc1)c1ccc2c(c1)OCO2 | 97.9 | inactive | 
COc1cc(OC)c(OC)cc1/C=C/C(=O)c1ccc(Cl)c(Cl)c1 | > 20 | inactive | 
C=CC(C)(C)c1cc(/C=C/C(=O)c2ccc(O)cc2)c(OC)cc1O [LICOAGROCHACONE A] | 4.1 | inactive | 
COc1cc(OC)c(OC)cc1/C=C/C(=O)c1ccc([N+](=O)[O-])cc1 | > 200 | inactive | 
COc1ccc(C(=O)/C=C/c2cc(OC)c(OC)cc2OC)cc1 | 11.5 | inactive | 
COc1ccc(/C=C/C(=O)c2ccc(Cl)cc2)cc1 | 28.8 | inactive | 
O=C(/C=C/c1ccc(Cl)cc1)c1ccc([N+](=O)[O-])cc1 | 78 | inactive | 
O=C(/C=C/c1ccco1)c1ccc([N+](=O)[O-])cc1 | > 200 | inactive | 
COc1cc(/C=C/C(=O)c2ccc(Cl)cc2)cc(OC)c1OC | 4.6 | inactive | Ratio IC50 (Plasmodium falciparum [3]): 2.5; IC50 (Plasmodium falciparum [4]): 11.5 µM; selectivity ratio [5]: 2.8; selectivity ratio [6]: 3

SMILES | IC50 (Plasmodium falciparum [1]) [µM] | inhibition (Plasmodium falciparum [2]) | also measured
O=C(/C=C/c1ccc(Cl)cc1)c1ccc(Cl)cc1 [4',4-DICHLOROCHALCONE] | 65 | inactive | 
COc1cc(OC)c(OC)cc1/C=C/C(=O)c1ccc(-c2ccc(Br)cc2)cc1 | 47 | inactive | 
COc1cc(OC)c(OC)cc1/C=C/C(=O)c1ccc(Cl)cc1 | 4 | inactive | Ratio IC50 (Plasmodium falciparum [3]): 1.7; IC50 (Plasmodium falciparum [4]): 6.9 µM; selectivity ratio [5]: 8.3; selectivity ratio [6]: 9
COc1cc(OC)c(OC)cc1/C=C/C=C/C(=O)c1ccc(Br)cc1 | 12.2 | inactive | 
COc1ccc(C(=O)/C=C/c2ccc(Cl)cc2)cc1 | 88 | inactive | 
COc1cc(OC)c(OC)cc1/C=C/C(=O)c1ccc(Br)cc1 | 1.8 | inactive | Ratio IC50 (Plasmodium falciparum [3]): 2.8; IC50 (Plasmodium falciparum [4]): 5 µM; selectivity ratio [5]: 55.6; Activity (HeLa): Non-toxic; Activity (L929): Non-toxic; selectivity ratio [6]: 31.7
COc1ccc(C(=O)/C=C/c2ccc(Cl)c(Cl)c2)cc1 | > 200 | inactive | 
COc1cc(OC)c(OC)cc1/C=C/C(=O)c1ccc(C#N)cc1 | > 100 | inactive | 
COc1cc(OC)c(OC)cc1CCC(O)c1ccc(Cl)cc1 (centres undefined) | 50 | inactive | 
COc1ccc(/C=C/C(C)=O)c(OC)c1 | 48.5 | inactive | 
COc1cc(OC)c(OC)cc1CCC(=O)c1ccc(Cl)cc1 | 64 | inactive | 
COc1cc(OC)c(C(CC(=O)c2ccc(Cl)cc2)c2c[nH]c3ccccc23)cc1OC (centres undefined) | 8.6 | inactive | 
O=C(/C=C/c1cccs1)c1ccc([N+](=O)[O-])cc1 | 170 | inactive | 
COc1cc(OC)c(OC)cc1/C=C/C(=O)/C=C/c1ccc(Br)cc1 | 18 | inactive | 
CCN(CC)CCCC(C)Nc1ccnc2cc(Cl)ccc12 (centres undefined) |  | inactive | 
COc1cc(OC)c(OC)cc1/C=C/C(=O)c1ccc(OC)c(OC)c1OC | 7.8 | inactive | 

— ChEMBL document CHEMBL1287658, “Reinvestigation of structure-activity relationship of methoxylated chalcones as antimalarials: synthesis and evaluation of 2,4,5-trimethoxy substituted patterns as lead candidates derived from abundantly available natural β-asarone” (Eur J Med Chem, 2010)
